# The source made the active and inactive calls. The rule behind the calls is not given here.
# Tested on: HeLa
# Assay: Antiproliferative activity against human HeLa cells at 20 uM after 24 hrs by [3H]thymidine incorporation assay relative to control
# Format: functional
# Outline: (§1)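 5×10^4 cells in DMEM complete medium exposed 24 h to 20 μM inhibitor or DMSO vehicle; [3H]thymidine ([…]) added for final 4 h, cells harvested onto glass fiber filters, radioactivity by scintillation counting; expressed relative to DMSO control; mean ± SD of three independent experiments.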
row,SMILES,Activity
1,O=C1/C(=C/c2cn(-c3ccccc3)nc2-c2ccc(S(=O)(=O)N3CCCCC3)cc2)SC(=S)N1CCS(=O)(=O)O,<=30%
2,O=C1/C(=C/c2cn(-c3ccccc3)nc2-c2ccc(OCc3ccccc3)cc2)SC(=S)N1CCS(=O)(=O)O,<=30%
3,O=C1/C(=C/c2cn(-c3ccccc3)nc2-c2ccc(OCc3ccccc3F)cc2)SC(=S)N1CCS(=O)(=O)O,58%

# Tested on: HeLa
# Assay: Induction of apoptosis in human HeLa cells assessed as apoptotic cells at 20 uM after 24 hrs by annexin V/propidium iodide based flow cytometry
# Format: functional, cell-based
# Outline: (§2)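 10^5 cells in DMEM/10% FCS incubated 24 h with 20 μM inhibitor or DMSO, trypsinized; half of cells stained with AnnexinV-FITC and propidium iodide, analysed by flow cytometry; live cells taken as AnnexinV- and PI-negative; mean ± SD from three independent experiments.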
row,SMILES,Activity
1,O=C1/C(=C/c2cn(-c3ccccc3)nc2-c2ccc(OCc3ccccc3F)cc2)SC(=S)N1CCS(=O)(=O)O,inactive

# Target: T1, Receptor-type tyrosine-protein phosphatase C (Homo sapiens, UniProt P08575)
# T1 sequence (P08575 whole entry): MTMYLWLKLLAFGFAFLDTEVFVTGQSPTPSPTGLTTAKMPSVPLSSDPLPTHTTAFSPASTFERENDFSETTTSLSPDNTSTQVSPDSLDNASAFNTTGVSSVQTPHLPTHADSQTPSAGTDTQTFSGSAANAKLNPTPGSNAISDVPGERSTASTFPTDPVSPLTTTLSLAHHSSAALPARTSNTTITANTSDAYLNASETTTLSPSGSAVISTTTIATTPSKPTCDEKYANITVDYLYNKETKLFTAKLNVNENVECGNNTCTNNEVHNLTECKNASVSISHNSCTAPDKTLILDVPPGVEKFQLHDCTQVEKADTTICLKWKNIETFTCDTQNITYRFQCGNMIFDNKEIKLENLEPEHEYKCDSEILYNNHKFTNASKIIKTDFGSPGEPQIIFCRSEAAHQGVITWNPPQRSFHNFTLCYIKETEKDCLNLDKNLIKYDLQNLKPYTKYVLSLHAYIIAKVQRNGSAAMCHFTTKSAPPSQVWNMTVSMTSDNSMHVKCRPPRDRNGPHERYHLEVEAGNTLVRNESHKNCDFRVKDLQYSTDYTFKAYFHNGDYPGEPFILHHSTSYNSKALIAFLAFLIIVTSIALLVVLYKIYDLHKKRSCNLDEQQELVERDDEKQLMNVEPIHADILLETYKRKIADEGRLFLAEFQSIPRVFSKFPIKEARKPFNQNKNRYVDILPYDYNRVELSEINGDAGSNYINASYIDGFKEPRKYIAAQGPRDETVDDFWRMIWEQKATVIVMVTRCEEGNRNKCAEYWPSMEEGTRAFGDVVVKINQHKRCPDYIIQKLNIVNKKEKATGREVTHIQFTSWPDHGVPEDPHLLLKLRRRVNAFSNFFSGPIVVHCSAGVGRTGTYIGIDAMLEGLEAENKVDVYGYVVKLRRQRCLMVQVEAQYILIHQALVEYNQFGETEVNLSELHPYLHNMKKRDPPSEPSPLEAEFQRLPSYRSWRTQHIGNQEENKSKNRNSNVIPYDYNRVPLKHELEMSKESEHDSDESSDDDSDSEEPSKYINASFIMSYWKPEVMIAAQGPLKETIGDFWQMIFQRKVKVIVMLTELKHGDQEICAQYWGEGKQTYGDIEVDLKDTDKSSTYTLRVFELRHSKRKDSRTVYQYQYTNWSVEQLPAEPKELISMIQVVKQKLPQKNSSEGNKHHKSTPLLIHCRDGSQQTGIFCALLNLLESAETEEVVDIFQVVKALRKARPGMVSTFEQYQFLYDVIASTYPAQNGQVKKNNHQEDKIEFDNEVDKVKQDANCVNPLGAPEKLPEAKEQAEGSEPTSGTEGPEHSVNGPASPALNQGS
# Assay: Inhibition of recombinant CD45
row,SMILES,IC50
1,O=C1/C(=C/c2cn(-c3ccccc3)nc2-c2ccc(S(=O)(=O)N3CCCCC3)cc2)SC(=S)N1CCS(=O)(=O)O,1800 nM
2,O=C1/C(=C/c2cn(-c3ccccc3)nc2-c2ccc(OCc3ccccc3F)cc2)SC(=S)N1CCS(=O)(=O)O,500 nM

# Target: T2, M-phase inducer phosphatase 1 (Homo sapiens, UniProt P30304)
# T2 sequence (P30304 whole entry): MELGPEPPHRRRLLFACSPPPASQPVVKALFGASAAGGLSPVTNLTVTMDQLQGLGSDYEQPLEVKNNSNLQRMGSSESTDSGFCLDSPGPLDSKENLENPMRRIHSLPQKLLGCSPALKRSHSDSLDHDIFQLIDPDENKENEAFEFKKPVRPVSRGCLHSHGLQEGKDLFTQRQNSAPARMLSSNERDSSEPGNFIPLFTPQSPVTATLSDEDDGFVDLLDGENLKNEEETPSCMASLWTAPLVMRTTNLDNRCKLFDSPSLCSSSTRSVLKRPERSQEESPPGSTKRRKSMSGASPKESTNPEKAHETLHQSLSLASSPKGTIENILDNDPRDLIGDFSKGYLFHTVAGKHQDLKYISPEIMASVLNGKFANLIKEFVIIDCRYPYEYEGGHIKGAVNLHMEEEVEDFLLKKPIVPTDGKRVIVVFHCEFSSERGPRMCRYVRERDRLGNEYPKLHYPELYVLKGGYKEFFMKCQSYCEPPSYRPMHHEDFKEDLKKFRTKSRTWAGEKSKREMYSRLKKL
# Assay: Inhibition of recombinant Cdc25a
row,SMILES,IC50
1,O=C1/C(=C/c2cn(-c3ccccc3)nc2-c2ccc(S(=O)(=O)N3CCCCC3)cc2)SC(=S)N1CCS(=O)(=O)O,> 10000 nM
2,O=C1/C(=C/c2cn(-c3ccccc3)nc2-c2ccc(OCc3ccccc3F)cc2)SC(=S)N1CCS(=O)(=O)O,2800 nM

# Target: Dual specificity protein phosphatase 3 (Homo sapiens, UniProt P51452)
# Assay: Inhibition of recombinant vaccina H1-related phosphatase expressed in Escherichia coli by Michaelis-Menten kinetic studies
# Outline: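 E. coli-expressed VHR (GST-fusion, thrombin-cleaved, gel-filtered) preincubated 10 min with several fixed inhibitor concentrations in Bis-Tris pH 6.0 buffer with DTT and 5% DMSO; started with pNPP at 0.2–10 Km; initial rates at 404 nm, no-enzyme corrected; Ki and mode by nonlinear fit to competitive, uncompetitive or mixed models, compared by AICc.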
# Sequence of Dual specificity protein phosphatase 3 (P51452 whole entry): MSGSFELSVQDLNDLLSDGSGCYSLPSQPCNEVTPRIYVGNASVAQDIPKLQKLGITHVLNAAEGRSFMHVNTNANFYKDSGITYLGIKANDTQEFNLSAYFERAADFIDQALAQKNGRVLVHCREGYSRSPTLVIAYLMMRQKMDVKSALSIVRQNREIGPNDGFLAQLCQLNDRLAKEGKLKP
row,SMILES,Ki
1,Cc1cc(Br)c(-c2ccc(/C=C3\NC(=S)NC3=O)o2)cc1C,3190 nM
2,O=C1c2cccc3c4ccccc4n(c23)C(=O)C1(O)O,13800 nM
3,S=C(Nc1ccc2c(c1)oc1ccccc12)Nc1cccc2ccccc12,2940 nM
4,O=C(O)c1cccc(-c2ccc(/C=N/Nc3ccc([N+](=O)[O-])cn3)o2)c1,13800 nM
5,"COc1ccc(OC)c2c1C(=O)c1ccccc1C2=O [1,4-DIMETHOXYANTHRAQUINONE]",3070 nM
6,O=C1NC(=S)N(c2cccc(Cl)c2)C(=O)/C1=C\c1ccc[nH]1 (mixture of isomers),3490 nM
7,C=CCN1C(=O)/C(=C\C=C\c2ccco2)C(=O)NC1=S (mixture of isomers),15800 nM
8,O=C1C(Cl)=C/C(=N\S(=O)(=O)c2ccc(Cl)cc2)C(Cl)=C1Cl,13400 nM
9,CC1=C(C#N)c2nc(N)c(C#N)c(C)c2/C1=C/c1ccc(-c2ccc(C(=O)O)c(Cl)c2)o1,3870 nM
10,O=C1NC(=S)N(c2ccc(F)cc2)C(=O)/C1=C/c1ccc(Br)o1,12100 nM

# Target: T3, Tyrosine-protein phosphatase non-receptor type 7 (Homo sapiens, UniProt P35236)
# T3 sequence (P35236 whole entry): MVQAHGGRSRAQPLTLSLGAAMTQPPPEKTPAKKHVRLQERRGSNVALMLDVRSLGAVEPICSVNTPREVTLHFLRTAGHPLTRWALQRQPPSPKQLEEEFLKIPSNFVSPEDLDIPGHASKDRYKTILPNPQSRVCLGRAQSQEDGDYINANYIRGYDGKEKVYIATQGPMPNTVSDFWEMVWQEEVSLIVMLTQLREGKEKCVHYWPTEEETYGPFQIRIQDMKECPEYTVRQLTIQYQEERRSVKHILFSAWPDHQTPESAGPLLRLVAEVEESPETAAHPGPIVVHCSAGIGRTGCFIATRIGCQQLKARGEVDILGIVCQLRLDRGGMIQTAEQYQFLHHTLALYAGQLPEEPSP
# Assay: Inhibition of recombinant HePTP
row,SMILES,IC50
1,O=C1/C(=C/c2cn(-c3ccccc3)nc2-c2ccc(S(=O)(=O)N3CCCCC3)cc2)SC(=S)N1CCS(=O)(=O)O,2400 nM
2,O=C1/C(=C/c2cn(-c3ccccc3)nc2-c2ccc(OCc3ccccc3)cc2)SC(=S)N1CCS(=O)(=O)O,1500 nM
3,O=C1/C(=C/c2cn(-c3ccccc3)nc2-c2ccc(OCc3ccccc3F)cc2)SC(=S)N1CCS(=O)(=O)O,870 nM

# Tested on: Ca-Ski
# Assay: Induction of apoptosis in human CaSki cells assessed as apoptotic cells at 20 uM after 24 hrs by annexin V/propidium iodide based flow cytometry
# Format: functional, cell-based
# Outline: as §2
row,SMILES,Activity
1,O=C1/C(=C/c2cn(-c3ccccc3)nc2-c2ccc(OCc3ccccc3F)cc2)SC(=S)N1CCS(=O)(=O)O,inactive

# Tested on: HeLa
# Assay: Antiproliferative activity against human HeLa cells at 20 uM after 24 hrs by Trypan blue assay
# Format: functional
# Outline: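 10^5 cells (HeLa in DMEM/10% FCS; primary normal keratinocytes from hysterectomy tissue, trypsin-EDTA dispersed, in K-SFM with EGF, pituitary hormone) treated 24 h with 20 μM inhibitor or DMSO; trypsinized and counted with trypan blue in a counting chamber; cell numbers as percentage of DMSO control; mean ± SD, three independent experiments.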
row,SMILES,Activity
1,O=C1/C(=C/c2cn(-c3ccccc3)nc2-c2ccc(S(=O)(=O)N3CCCCC3)cc2)SC(=S)N1CCS(=O)(=O)O,Active
2,O=C1/C(=C/c2cn(-c3ccccc3)nc2-c2ccc(OCc3ccccc3)cc2)SC(=S)N1CCS(=O)(=O)O,Active
3,O=C1/C(=C/c2cn(-c3ccccc3)nc2-c2ccc(OCc3ccccc3F)cc2)SC(=S)N1CCS(=O)(=O)O,>50%

# Target: T4, Tyrosine-protein phosphatase non-receptor type 1 (Homo sapiens, UniProt P18031)
# T4 sequence (P18031 whole entry): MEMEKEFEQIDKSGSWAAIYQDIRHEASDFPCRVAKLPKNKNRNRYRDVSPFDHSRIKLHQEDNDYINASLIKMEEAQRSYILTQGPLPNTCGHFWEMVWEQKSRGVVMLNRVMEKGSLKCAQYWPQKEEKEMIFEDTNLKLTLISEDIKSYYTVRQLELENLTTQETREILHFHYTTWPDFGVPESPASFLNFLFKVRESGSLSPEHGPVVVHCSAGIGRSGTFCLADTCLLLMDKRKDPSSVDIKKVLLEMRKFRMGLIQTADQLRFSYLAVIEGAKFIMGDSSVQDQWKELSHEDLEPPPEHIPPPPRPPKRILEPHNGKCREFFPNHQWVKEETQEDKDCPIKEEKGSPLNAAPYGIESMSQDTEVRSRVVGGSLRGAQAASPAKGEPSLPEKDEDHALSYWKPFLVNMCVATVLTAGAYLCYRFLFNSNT
# Assay: Inhibition of recombinant PTP1B
row,SMILES,IC50
1,O=C1/C(=C/c2cn(-c3ccccc3)nc2-c2ccc(S(=O)(=O)N3CCCCC3)cc2)SC(=S)N1CCS(=O)(=O)O,2200 nM
2,O=C1/C(=C/c2cn(-c3ccccc3)nc2-c2ccc(OCc3ccccc3)cc2)SC(=S)N1CCS(=O)(=O)O,1800 nM
3,O=C1/C(=C/c2cn(-c3ccccc3)nc2-c2ccc(OCc3ccccc3F)cc2)SC(=S)N1CCS(=O)(=O)O,420 nM

# Tested on: Ca-Ski
# Assay: Antiproliferative activity against human CaSki cells at 20 uM after 24 hrs by [3H]thymidine incorporation assay relative to control
# Format: functional
# Outline: as §1
row,SMILES,Activity
1,O=C1/C(=C/c2cn(-c3ccccc3)nc2-c2ccc(S(=O)(=O)N3CCCCC3)cc2)SC(=S)N1CCS(=O)(=O)O,>50%
2,O=C1/C(=C/c2cn(-c3ccccc3)nc2-c2ccc(OCc3ccccc3)cc2)SC(=S)N1CCS(=O)(=O)O,>50%
3,O=C1/C(=C/c2cn(-c3ccccc3)nc2-c2ccc(OCc3ccccc3F)cc2)SC(=S)N1CCS(=O)(=O)O,74%

# Target: T5, Dual specificity protein phosphatase 1 (Homo sapiens, UniProt P28562)
# T5 sequence (P28562 whole entry): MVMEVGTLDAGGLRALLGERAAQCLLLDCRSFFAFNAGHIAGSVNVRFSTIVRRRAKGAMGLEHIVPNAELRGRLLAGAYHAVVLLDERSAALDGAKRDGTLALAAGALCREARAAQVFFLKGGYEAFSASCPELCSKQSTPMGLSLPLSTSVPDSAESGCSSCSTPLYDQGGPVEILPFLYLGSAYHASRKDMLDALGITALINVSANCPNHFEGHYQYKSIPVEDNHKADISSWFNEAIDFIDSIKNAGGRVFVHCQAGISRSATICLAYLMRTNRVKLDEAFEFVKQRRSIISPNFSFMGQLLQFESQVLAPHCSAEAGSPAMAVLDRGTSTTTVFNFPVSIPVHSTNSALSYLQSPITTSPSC
# Assay: Inhibition of recombinant MKP1
row,SMILES,IC50
1,O=C1/C(=C/c2cn(-c3ccccc3)nc2-c2ccc(S(=O)(=O)N3CCCCC3)cc2)SC(=S)N1CCS(=O)(=O)O,2800 nM
2,O=C1/C(=C/c2cn(-c3ccccc3)nc2-c2ccc(OCc3ccccc3F)cc2)SC(=S)N1CCS(=O)(=O)O,520 nM

# — ChEMBL document CHEMBL1156736, “Multidentate small-molecule inhibitors of vaccinia H1-related (VHR) phosphatase decrease proliferation of cervix cancer cells” (J Med Chem, 2009)
